High-throughput results: PubChem BioAssay, Sanford-Burnham Center for Chemical Genomics
bIAP act = increases bovine intestinal alkaline phosphatase activity; purified bovine IAP, CDP-star luminescence, 30 min; active compounds read high; fold of DMSO-control signal, blank-subtracted; 200,000 tested, 0.17% active; AID 1016; activation factor at 20 µM;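 active = activation factor of 2 or more at 20 µM, a signal rise over negative controls twice the positive control's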
mIAP inh = mouse IAP inhibition | purified mouse IAP, CDP-Star luminescence, 30 min | inhibition, % at 10 µM | 330,000 tested, 0.2% active;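 active = inhibition of at least 40% at 10 µM in the primary screen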;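 note: plate controls were DMSO with enzyme for no effect and no enzyme wells for full effect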
hIAP block = human IAP inhibition; P09923; purified IAP, CDP-Star luminescence, 30 min; inhibition, % at 10 µM; 330,000 tested, 0.12% active;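 active = inhibition reaching a set limit with compound at 10 µM in the primary screen, cut at about 35% in these data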;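 note: plate controls were DMSO wells with enzyme for no effect and no-enzyme buffer wells for full effect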
Target sequence (P09923 whole entry, looked up): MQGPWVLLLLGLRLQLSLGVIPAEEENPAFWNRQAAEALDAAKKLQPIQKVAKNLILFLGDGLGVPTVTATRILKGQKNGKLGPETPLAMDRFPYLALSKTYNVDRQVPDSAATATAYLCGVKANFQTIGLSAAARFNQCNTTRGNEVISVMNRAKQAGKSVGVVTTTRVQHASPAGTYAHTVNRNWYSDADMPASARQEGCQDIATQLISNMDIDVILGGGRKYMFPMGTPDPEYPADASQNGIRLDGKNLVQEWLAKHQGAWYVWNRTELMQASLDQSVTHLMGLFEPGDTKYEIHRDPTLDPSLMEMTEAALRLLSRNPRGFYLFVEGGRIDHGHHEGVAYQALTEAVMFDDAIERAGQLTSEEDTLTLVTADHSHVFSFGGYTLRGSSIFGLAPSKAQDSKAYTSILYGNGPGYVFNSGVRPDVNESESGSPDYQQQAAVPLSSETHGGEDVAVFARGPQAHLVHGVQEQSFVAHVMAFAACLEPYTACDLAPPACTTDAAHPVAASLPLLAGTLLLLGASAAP
bIAP inh = blocks bovine intestinal alkaline phosphatase activity; purified bovine IAP, CDP-star luminescence, 30 min; inhibition, % at 20 µM; 190,000 tested, under 10 active;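 active = over 50% inhibition of intestinal alkaline phosphatase at 20 µM in the single-dose screen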
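Assay system: bovine IAP enzyme; medium: DEA buffer 100 mM, pH 9.8, with MgCl2 1.0 mM, ZnCl2 0.02 mM; doses: 20 µM single dose; incubation: enzyme reaction for 30 min at room temperature; detection: CDP-star luminescence signal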
mIAP activ = mouse IAP activation | muIAP, CDP-Star luminescence, 30 min; active compounds read high; 1 = vehicle-only enzyme signal, 0 = enzyme-free wells | AID 2805 | activation factor at 10 µM | 330,000 tested, 0.24% active;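 active = activation factor of at least 2 at 20 µM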
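System: mouse IAP enzyme. Reagent: CDP-Star chemiluminescent phosphatase substrate. Benchmarks: DMSO wells, no-enzyme wells. Times: 30 min enzyme-substrate-compound incubation at room temperature. Detection: luminescence from enzymatic CDP-Star hydrolysis. Doses: test compounds delivered from DMSO solution.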
hIAP activ = human IAP activation | purified human IAP, CDP-Star luminescence, 30 min; active compounds read high; 1 = vehicle-only enzyme, 0 = enzyme-free background | activation factor at 10 µM | 330,000 tested, 0.16% active | AID 2524;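 active = activation factor of the enzyme at least 2-fold when tested at 20 µM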
hIAP act conf = human IAP activation confirmation; shares compounds with hIAP activ; purified IAP, CDP-Star luminescence, 30 min; active compounds read low; activation (%Activity, negative = activation), % at 8.3 µM; 880 tested, 10% active; AID 434926;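 active = at least twofold enzyme activation in any of six single-dose repeats, which the averaged readout prints as negative percent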
mIAP inh conf = mouse IAP inhibition confirmation; shares compounds with mIAP inh; purified mouse IAP, CDP-Star luminescence, 30 min; inhibition, % at 10 µM; 11,000 tested, 4.7% active;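 active = inhibition of at least 40% at 10 µM in either of the two replicates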;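 note: plate controls were DMSO wells with enzyme for no effect and buffer wells lacking enzyme for full effect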
Numbers without * were called inactive; i = inactive; x = no result shown. Rows were chosen to be rich in hits. Some 0.72% of all compounds tested hit in one or more screens of this group.

SMILES | bIAP act | mIAP inh | hIAP block | bIAP inh | mIAP activ | hIAP activ | hIAP act conf | mIAP inh conf
COc1cc(C(=O)Nc2nc3ccccc3[nH]2)ccc1OC(F)F | x | -0.2 | -20.3 | x | 1 | 1.2 | x | x
COc1ccc(S(=O)(=O)N2CN3CCN(C3)C2)cc1OC | x | -1.0 | -17.0 | x | 1.01 | 1.17 | x | x
Cc1ccccc1OCc1nc2c3cnn(C)c3ncn2n1 | 0.7 | -6.8 | -13.3 | 27.4 | 1.07 | 1.13 | x | x
CSC1=C(C#N)C(c2ccccc2)C(C(C)=O)=C(C)N1 (stereo unspecified) | 0.9 | 1.4 | 6.9 | 7.7 | 0.986 | 0.931 | x | x
NC1=NC(c2ccc(Br)cc2)n2c(nc3ccccc32)N1 (stereo unspecified) | 1.9 | -7.3 | 2.7 | -94.3 | 1.07 | 0.973 | x | x
Cc1nn(-c2ccccc2)c2c1C(c1ccncc1)C(C#N)=C(N)O2 (stereo unspecified) | 1 | -3.1 | 37.6* | 4.5 | 1.03 | 0.624 | -1.9 | x
CC(NC(=O)Nc1ccccc1)C(c1cccs1)N1CCOCC1 (stereo unspecified) | 1 | -2.5 | 3.4 | 3.5 | 1.02 | 0.966 | x | x
CCOc1ccc(C2/C(=C(/O)c3ccc4c(c3)CC(C)O4)C(=O)C(=O)N2CCCn2ccnc2)cc1OCC (stereo unspecified) | x | 9.2 | -22.6 | x | 0.908 | 1.23 | x | x
COc1cc(NC(=O)NCC2CCN(Cc3ccccc3C)CC2)cc(OC)c1OC | x | -253.3 | -140.8 | x | 3.53* | 2.41* | 29.7 | -190.3
Cc1ccc(C)c(CN2CCC(n3nccc3NC(=O)CCCc3ccccc3)CC2)c1 | x | -138.2 | -163.7 | x | 2.38* | 2.64* | -61.3 | -130.8
Cc1ccc([N+](=O)[O-])cc1S(=O)(=O)Nc1ccc(O)c(Sc2ncn[nH]2)c1 | x | 73.4* | 73.3* | x | 0.266 | 0.267 | 7.2 | 89.1*
CCN1/C(=C/c2ccc3cc(C)ccc3[n+]2CC)Sc2ccccc21 | 1.2 | 34.4 | 36.9* | -23.1 | 0.656 | 0.631 | 9.1 | x
CCc1ccc(C2C(C#N)=C(N)SC(N)=C2C#N)s1 | 0.9 | 22.6 | 0.9 | 8.6 | 0.774 | 0.991 | x | x
O=C1c2ccccc2-c2onc3c(N4CCN(CCO)CC4)cc(N4CCN(C(=O)c5ccco5)CC4)c1c23 | x | 3.4 | 16.0 | x | 0.966 | 0.84 | x | x
CN=c1scc(-c2ccco2)n1/N=C/c1ccc(O)c(O)c1 | 0.9 | 54.8* | 35.4* | 9.1 | 0.452 | 0.646 | -21.6 | 62.8*
O=C(COc1ccccc1C(=O)N/N=C\c1ccc(O)c(O)c1)N/N=C/c1ccc(O)c(O)c1 | 0.5 | 72.7* | 57.6* | 49.4 | 0.273 | 0.424 | 2.5 | 81.9*
CCc1nnc(NC(=O)CSc2sc3c(O)cc(=O)[nH]c3c2C#N)s1 | x | 44.4* | 1.1 | x | 0.556 | 0.989 | x | 64.7*
CCN=C1SC(C(=O)Nc2cccc(C)c2)CC(=O)N1CC (stereo unspecified) | 0.9 | 0.4 | -6.2 | 9.4 | 0.996 | 1.06 | x | x
CCOC(=O)c1cn(-c2c(C)n(C)n(-c3ccccc3)c2=O)c2c(F)c(F)c(F)cc2c1=O | x | -5.2 | -7.6 | x | 1.05 | 1.08 | x | x
N#C/C(=C\c1coc2ccc(O)cc2c1=O)C(=O)Nc1nc2ccccc2s1 | x | 60.4* | 1.7 | x | 0.396 | 0.983 | x | 63.6*
COC(=O)CCC(C)N1CCC(Oc2ccc(C(=O)NCc3ccccn3)cc2)CC1 (stereo unspecified) | x | -2.0 | -17.8 | x | 1.02 | 1.18 | x | x
COc1ccccc1C1=NN(C2=NN=C(N)Cc3ncnn32)C(O)(C(F)(F)F)C1 (stereo unspecified) | 1.4 | 15.5 | -176.8 | -42.8 | 0.845 | 2.77* | 45.2 | x
CCn1nc(C)c(CN2CCC(C(=O)Nc3cccc(-c4cccc(Cl)c4)c3)CC2)c1C | x | i | i | x | 8.19* | 8.75* | 2.1 | -373.8
O=c1oc2cc(O)ccc2s1 | x | 47.6* | -11.1 | x | 0.524 | 1.11 | x | 71.5*
Cc1ccc(-n2ncc3c(=O)n(CC(N)=O)cnc32)cc1C | x | -12.3 | -0.6 | x | 1.12 | 1.01 | x | x
SMILES | bIAP act | mIAP inh | hIAP block | bIAP inh | mIAP activ | hIAP activ | hIAP act conf | mIAP inh conf
Cc1ccc(OCc2cc(C(=O)NC3CCCCC3)no2)cn1 | x | -6.0 | -17.3 | x | 1.06 | 1.17 | x | x
O=C(O)C(Cc1ccccc1)N1C(=O)c2c(Cl)c(Cl)c(Cl)c(Cl)c2C1=O (stereo unspecified) | x | 10.1 | -57.7 | x | 0.899 | 1.58 | x | x
O=C(NN1C(=O)/C(=C/c2ccc(O)c(O)c2)SC1=S)c1ccccc1 | x | 44.5* | 69.2* | x | 0.555 | 0.308 | 1.9 | 77.7*
CCc1occc(=O)c1Oc1cc(NN2CCCCC2)c([N+](=O)[O-])cc1[N+](=O)[O-] | x | 2.3 | 42.5* | x | 0.977 | 0.575 | -42.2 | x
CC(C)(C)c1ccc(C(=O)Nc2ncn[nH]2)cc1 | 1.2 | -7.1 | -57.3 | -20.7 | 1.07 | 1.57 | x | x
Cc1ccc(NC(=O)C2CC(=O)Nc3nc4ccccc4n32)c(C)c1 (stereo unspecified) | x | -253.0 | -169.2 | x | 3.53* | 2.69* | 38.4 | -157.2
CC1Cc2ccccc2N1C(=O)COc1ccc2c(c1)OCO2 (stereo unspecified) | 0.9 | -14.2 | -22.0 | 5.3 | 1.14 | 1.22 | x | x
CC(C)n1c(NCc2nc3ccccc3n2C)nc2ccccc21 | 1.7 | -27.6 | 5.5 | -66.8 | 1.28 | 0.945 | x | x
O=C(N/N=C/c1cccc([N+](=O)[O-])c1)c1nc2ccccc2c(=O)[nH]1 | x | 25.7 | -139.7 | x | 0.743 | 2.4* | 33.3 | x
Cc1ccc(CNC(=S)NC2CCC(C(C)(C)C)CC2)cc1 (stereo unspecified) | x | -354.7 | -107.4 | x | 4.55* | 2.07* | -26.3 | -99.9
Nc1ccccc1-c1nnc(-c2ccc(-c3ccccc3)cc2)o1 | 0.7 | -9.2 | -100.2 | 26.8 | 1.09 | 2* | -46.5 | x
CCN(CC(=O)NC1CCCC1)S(=O)(=O)c1ccc(F)cc1 | x | -8.5 | 19.7 | x | 1.08 | 0.803 | x | x
CC(C)c1ccc(NC(=O)NC2CCN(CC(=O)Nc3cccc4ccccc34)CC2)cc1 | 1.8 | -323.0 | -122.4 | -82.9 | 4.23* | 2.22* | -26.4 | -271.8
O=C(c1ccc2c(c1)OCO2)[C@@H]1[C@@H]2C(=O)N(C3CCCCC3)C(=O)[C@@H]2C2c3ccccc3C=CN21 (stereo partly specified) | 1 | x | x | 2.2 | x | x | x | x
O=C(O)C(c1ccccc1)N1C(=O)/C(=C\c2ccc(O)c(O)c2)SC1=S (stereo unspecified) | x | 66.9* | 74.8* | x | 0.331 | 0.252 | 23.7 | 78.6*
COc1ccc(O)c(/C=N/n2c(-c3ccco3)csc2=Nc2cccnc2)c1 | 0.9 | 12.7 | 7.2 | 9.5 | 0.873 | 0.928 | x | x
O=C(N/N=C/c1ccc([N+](=O)[O-])o1)c1ccc2c(c1)OCO2 | x | 44.6* | -7.7 | x | 0.554 | 1.08 | x | 55.1*
CC1C(=O)NN=C1C(=O)N/N=C\c1ccc(O)cc1O (stereo unspecified) | 1 | 65.1* | -149.4 | 2.2 | 0.349 | 2.49* | -78.7* | 60.2*
